Reference: ChEMBL document CHEMBL5150073, “Photocaged DNA-Binding Photosensitizer Enables Photocontrol of Nuclear Entry for Dual-Targeted Photodynamic Therapy” (J Med Chem, 2022)
Calls of active or inactive are those of the source. The rule behind the calls is not given here.

Columns and labels:
Calf thymus DNA [1] = assay: Binding affinity to calf thymus DNA assessed as dissociation constant by fluorescence based analysis; type: nucleic-acid assay, Bos taurus
How it was run: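 Fluorescence titration: compound at 20 μM in PBS pH 7.4, calf thymus DNA added in 10 μM steps until emission plateaued (~60 μM). Excitation 345 nm, emission 350–650 nm. KD obtained by fitting a one-site total saturation binding model (nonspecific binding proportional to ligand). Triplicate independent samples.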

MCF7 [2] = assay: Photocytotoxicity against human MCF7 cells cultured as […] spheroids assessed as fold reduction in diameter of tumor spheroid size at 10 uM incubated for 1 hr followed by washout and irradiation with 480 nm 2.3 J/cm^2 light for 15 mins with 8 J/cm^2 UV irradiation for 5 mins and incubated overnight by cell viability imaging kit based assay; type: functional
How it was run: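 MCF7 spheroids (~300 μm) grown in ultralow-attachment plates. Compound added to medium at 10 μM final for 1 h, then illuminated: 480 nm (15 min, 2.3 J cm⁻²), 480 nm plus UV (5 min, 8.0 J cm⁻²), or UV only. After overnight incubation, stained with a live/dead imaging kit; dead-cell green mean intensity and spheroid diameter assessed.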

MCF7 [3] = assay: Photorelease activity in human MCF7 cells assessed as 3-bromo-2-(4-carbamimidoylphenyl)-1H-indole-6-carboxamidine release by measuring bright cyan fluorescence in nucleus at 3 uM incubated for 1 hr followed by illumination with 1.6 J/cm^2 for 10 mins by DAPI filter based analysis; type: ADME, cell-based; conditions: mcf7, 1.167 h, time 70 min
How it was run: (§1)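 MCF7 cells given compound (3 μM) for 1 h, washed once with PBS, imaged. DAPI filter set (ex 350–405, em 415–470 nm) used for Br-DAPI cyan signal; EGFP filter set (ex 450–495, em 500–550 nm) used for WinterGreen green signal. Cells imaged dark, then after 480 nm illumination (10 min, 1.6 J cm⁻²).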

[4] = Drug localization in mitochondria of human MCF7 cells assessed as increase in bright green fluorescence of wintergreen excitation at 2 uM incubated for 1 hr in dark by Mitotracker green dye based analysis; type: ADME; conditions: mcf7, 1 h
[5] = Drug uptake in human MCF7 cells cultured as […] spheroids assessed as increase in green fluorescence in nuclear background at 10 uM incubated overnight under dark condition by DAPI filter based fluorescence analysis; type: ADME, cell-based; conditions: mcf7, 10 µM
[6] = Selectivity index, ratio of CC50 for photocytotoxicity against human MCF7 cells irradiated with 480 nm 2.3 J/cm^2 light to CC50 for photocytotoxicity against human MCF7 cells irradiated with 480 nm 2.3 J/cm^2 light and 8 J/cm^2 UV irradiation; type: functional
How it was run: (§2)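 Cells (MCF7, A549, HeLa) incubated 1 h with compound (BB probes 0–32 μM, Br-DAPI 0–64 μM) and washed once. Light arms: 480 nm (15 min, 2.3 J cm⁻²) with or without UV (5 min, 8.0 J cm⁻²), or UV only; dark controls unilluminated. Cells kept overnight in growth medium, then MTT read 24 h post-treatment. CC50 taken relative to untreated cells. n = 3.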

MCF7 [7] = assay: Photorelease activity in human MCF7 cells assessed as wintergreen release by measuring bright green fluorescence in nucleus at 3 uM incubated for 1 hr followed by illumination with 1.6 J/cm^2 for 10 mins by EGFP filter based analysis; type: ADME, cell-based; conditions: mcf7, 1.167 h, time 70 min; how it was run: as §1
MCF7 [8] = assay: Photocytotoxicity against human MCF7 cells assessed as reduction in cell viability incubated for 1 hr followed by washout and irradiation with 480 nm 2.3 J/cm^2 light for 15 mins and measured after 24 hrs by MTT assay; type: functional; conditions: MCF7, light or radiation study; how it was run: as §2
[9] = Photorelease activity in PBS at pH 7.4 assessed as wintergreen release at 50 uM in presence of CT-DNA illuminated with 3.1 J/cm^2 480 nm illumination for 20 mins by RP-HPLC analysis; type: functional
How it was run: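 Samples at 50 μM in PBS pH 7.4 were either kept 3 h at 37 °C in the dark or illuminated 20 min at 480 nm (450–495 nm filter, 3.1 J cm⁻²). Analysed by RP-HPLC on a C18 analytical column with absorbance at 345 nm; retention times recorded. n = 2 independent samples.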

[10] = Aqueous stability of the compound in PBS at pH 7.4 assessed as hydrolysis of carbamate to release 3-bromo-2-(4-carbamimidoylphenyl)-1H-indole-6-carboxamidine at 0.8 uM incubated for 3 hrs by fluorescence based analysis; type: physicochemical; conditions: buffer, pH 7.4, 3 h
DNA = assay: Induction of DNA (unknown origin) damage in PBS at pH 7.4 assessed as double strand breaks by measuring elimination of intact DNA at 10 uM irradiated with 480 nm 2.3 J/cm^2 light for 15 mins with 8 J/cm^2 UV irradiation for 5 mins by ethidium bromide staining based agarose gel electrophoresis; type: nucleic-acid assay; conditions: time 20.0 min
How it was run: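 Plasmid dsDNA (70 ng pCMV-PARP1-3xFlag-WT, 7146 bp) in PBS pH 7.4 with compound at 10 μM. Illumination: 480 nm for 15 min (2.3 J cm⁻²), then UV 365 nm lamp for 5 min (8.0 J cm⁻²). Samples denatured, run on 1% agarose gel with ethidium bromide. n = 2.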

MCF7 [11] = assay: Photocytotoxicity against human MCF7 cells assessed as reduction in cell viability incubated for 1 hr under dark condition followed by washout and measured after 24 hrs by MTT assay; type: functional; how it was run: as §2
MCF7 [12] = assay: Photocytotoxicity against human MCF7 cells assessed as cell death by measuring increase in green fluorescence at 4 uM incubated for 1 hr followed by washout and irradiated with 480 nm 2.3 J/cm^2 light for 15 mins with 48 J 780 nm 2P laser light for 30 seconds by cell viability imaging kit based assay; type: functional
How it was run: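 MCF7 cells given compound at 4 μM. Illuminated with 480 nm light (15 min, 2.3 J cm⁻²) plus 780 nm two-photon laser (30 s, 48 J). Stained 2 h later with a live/dead imaging kit: green dead-cell stain (EGFP filter), blue total-cell stain (DAPI filter). n = 3.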

Calf thymus DNA [13] = assay: Binding affinity to calf thymus DNA assessed as red shift in absorbance spectra at 20 uM by fluorescence based analysis; type: nucleic-acid assay; conditions: Bos taurus
MCF7 [14] = assay: Induction of DNA damage in human MCF7 cells assessed as double strand breaks by measuring pink foci formation in nucleus at 3 uM incubated for 2 hrs followed by irradiation with 480 nm 2.3 J/cm^2 light for 15 mins with 8 J/cm^2 UV irradiation for 5 mins by gammaH2A.X antibody/Alexa 488/DAPI staining based fluorescence analysis; type: functional, cell-based
How it was run: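 MCF7 cells treated with compound at 3 μM, then illuminated with 480 nm (15 min, 2.3 J cm⁻²) plus UV (5 min, 8.0 J cm⁻²), or with UV alone. Left 2 h, fixed, stained with Alexa 488-tagged γH2AX antibody and DAPI counterstain. Nuclear foci imaged.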

[15] = Induction of ROS production in PBS at pH 7.4 at 1 uM irradiated with 480 nm 2.3 J/cm^2 light for 15 mins with 8 J/cm^2 UV irradiation for 5 mins by DCFH2-DA probe based analysis; type: functional; conditions: time 20.0 min
[16] = Induction of ROS production in PBS at pH 7.4 at 1 uM irradiated with 480 nm 2.3 J/cm^2 light for 15 mins with 2-photon irradiation by DCFH2-DA probe based analysis; type: functional
[17] = Stability of compound in human MCF7 cells assessed as esterase-mediated 3-bromo-2-(4-carbamimidoylphenyl)-1H-indole-6-carboxamidine release by measuring cyan fluorescence at 2 uM incubated for 1 hr followed by compound washout and further incubated for 1 hr on heated microscopic stage by DAPI filter based fluorescence analysis; type: ADME, cell-based; conditions: mcf7, 1 h
How it was run: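 Cells incubated with compound (2 μM) for 1 h, washed once with PBS, then kept a further 1 h in the dark on a heated microscope stage. Nuclear cyan fluorescence imaged with the DAPI filter set at 0 h and 2 h time points.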

Drug metabolism (MCF7 [3]): Metabolite_Detected | Drug uptake [4]: Active | Drug uptake [5]: Active | Drug metabolism (MCF7 [7]): Metabolite_Notdetected | Stability [10]: Stable | Activity (Calf thymus DNA [13]): Active | Stability [17]: Stable
SMILES: CC1=CC(C)=[N+]2C1=C(COC(=O)/N=C(\N)c1ccc3c(Br)c(-c4ccc(C(=N)N)cc4)[nH]c3c1)c1c(C)cc(C)n1[B-]2(C)C
Kd (Calf thymus DNA [1]): 6 µM | fold change (FC) (MCF7 [2]): 5 | Ratio [6]: 8.5 | CC50 (MCF7 [8]): 4 µM | Drug metabolism [9]: Metabolite not detected | Activity (DNA): Active | CC50 (MCF7 [11]): > 10 µM | Activity (MCF7 [12]): Active | Activity (MCF7 [14]): Active | Activity [15]: Active | Activity [16]: Active
